From ChEMBL document CHEMBL1140686, “Indanylacetic acids as PPAR-delta activator insulin sensitizers” (Bioorg Med Chem Lett, 2007)
Values belong to the molecule of their own block, whether it stands above or below them. Active and inactive are the calls of the source. The calls are words filed in the database; no cut-off is given here.

What was measured:
[1] = biological target: T1, Peroxisome proliferator-activated receptor alpha (Homo sapiens, UniProt Q07869); assay: (§1) Agonist activity at PPARalpha by FRET assay; type: functional
T1 sequence (Q07869 whole entry): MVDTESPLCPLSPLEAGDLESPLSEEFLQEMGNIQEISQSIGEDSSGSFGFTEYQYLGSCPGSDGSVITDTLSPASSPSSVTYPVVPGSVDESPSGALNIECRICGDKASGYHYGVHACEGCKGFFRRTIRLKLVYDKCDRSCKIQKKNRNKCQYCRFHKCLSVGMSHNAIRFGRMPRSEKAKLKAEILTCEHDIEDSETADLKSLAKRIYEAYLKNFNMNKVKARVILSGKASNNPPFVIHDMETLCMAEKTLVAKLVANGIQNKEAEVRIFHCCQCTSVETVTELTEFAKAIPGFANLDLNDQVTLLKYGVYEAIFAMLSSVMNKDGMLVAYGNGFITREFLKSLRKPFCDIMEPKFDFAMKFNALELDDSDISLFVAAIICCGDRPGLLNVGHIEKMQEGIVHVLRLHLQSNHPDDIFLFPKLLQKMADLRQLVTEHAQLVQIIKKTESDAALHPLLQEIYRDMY
Method in brief: (§2)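 FRET coactivator-recruitment assay run with the PPAR-δ ligand binding domain (GST-tagged human PPAR-δ LBD) and separately with the PPAR-α ligand binding domain. Compounds were incubated with europium-labelled anti-GST antibody, biotinylated TRAP220 coactivator protein and streptavidin-labelled APC. Read in a fluorimeter at excitation 340 nm and emission 615 and 665 nm.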

[2] = test system: 3T3-L1; assay: Induction of insulin receptor in mouse 3T3L1 cells assessed as insulin sensitizing activity; type: functional, cell-based; settings: for EC50: Mus musculus, 3T3-L1
Method in brief: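 3T3-L1 preadipocytes grown about 1 week to 2 days post-confluence, then exposed 2 days to compound plus 0.5 µM IGF-1 in DMEM/10% FBS/2 mM glutamine/pen-strep, then 4 days in plain medium. Cells bound 0.1 nM [125I]insulin ± 100 nM unlabeled insulin for 1 h at room temperature, were washed and lysed in 1 N NaOH, then gamma-counted. EC50 taken where a plateau was reached; percent maximal stimulation recorded.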

[3] = species on record: Homo sapiens; assay: Selectivity for PPARdelta over PPARalpha; method in brief: as §2
[4] = biological target: T2, Peroxisome proliferator-activated receptor alpha (Homo sapiens) (UniProt Q07869); assay: as §1; type: functional; method in brief: as §2
T2 sequence (whole entry): T1 sequence (Q07869 whole entry)

[5] = test system: Mus musculus; assay: Reduction in blood glucose level in db/db mouse at 10 mg/kg, po; type: functional, organism-based; set-up: dose 10 mg/kg
[6] = test system: Mus musculus; assay: Increase in serum HDL level in hApoA1 mouse model at 10 mg/kg, po; type: functional
[7] = test system: Mus musculus; assay: Decrease in serum triglyceride level in hApoA1 mouse model at 10 mg/kg, po; type: functional; set-up: scale not given: the % may be the effect or the level left
[8] = biological target: Peroxisome proliferator-activated receptor delta (Homo sapiens) (UniProt Q03181); assay: Agonist activity at GST-tagged human PPARdelta by FRET assay
[9] = test system: Mus musculus; assay: Reduction in blood glucose level in db/db mouse at 3 mg/kg, po; type: functional, organism-based; set-up: dose 3 mg/kg
[10] = test system: Mus musculus; assay: Increase in serum HDL level in hApoA1 mouse model at 30 mg/kg, po; type: functional
[11] = test system: Mus musculus; assay: Decrease in serum triglyceride level in hApoA1 mouse model at 30 mg/kg, po; type: functional; set-up: scale not given: the % may be the effect or the level left

Sequence of Peroxisome proliferator-activated receptor delta (Homo sapiens) (Q03181 whole entry, looked up): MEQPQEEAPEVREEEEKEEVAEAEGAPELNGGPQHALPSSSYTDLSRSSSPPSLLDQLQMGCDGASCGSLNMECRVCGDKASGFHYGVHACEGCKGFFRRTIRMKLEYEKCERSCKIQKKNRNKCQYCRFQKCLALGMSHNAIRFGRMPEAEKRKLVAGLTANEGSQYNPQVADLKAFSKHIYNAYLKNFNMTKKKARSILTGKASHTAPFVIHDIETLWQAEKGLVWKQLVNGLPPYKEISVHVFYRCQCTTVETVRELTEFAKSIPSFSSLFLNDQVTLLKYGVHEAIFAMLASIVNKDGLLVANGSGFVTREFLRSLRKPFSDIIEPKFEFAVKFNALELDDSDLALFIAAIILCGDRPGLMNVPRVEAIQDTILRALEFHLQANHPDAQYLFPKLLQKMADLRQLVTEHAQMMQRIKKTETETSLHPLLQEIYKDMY

SMILES: O=C(O)C[C@@H]1CCc2cc(OCCc3nc(-c4ccccc4)oc3CCc3ccccc3)ccc21
EC50 [1]: 10 µM
Activity [2]: 9%
EC50 [2]: > 3 µM

SMILES: Cc1sc(-c2cccc(F)c2)nc1CCOc1ccc2c(c1)CC[C@H]2CC(=O)O
EC50 [1]: 6.53 µM
EC50 [2]: 0.14 µM

SMILES: Cc1sc(-c2cccc(C(F)(F)F)c2)nc1CCOc1ccc2c(c1)CC[C@H]2CC(=O)O
EC50 [1]: 10 µM
EC50 [2]: 0.045 µM

SMILES: Cc1nc(-c2ccc(-c3ccccc3)cc2)n(C)c1CCOc1ccc2c(c1)CC[C@H]2CC(=O)O
EC50 [1]: 10 µM
EC50 [2]: 0.071 µM

SMILES: Cc1sc(-c2ccc(-c3ccccc3)cc2)nc1CCOc1ccc2c(c1)CC[C@H]2CC(=O)O
EC50 [1]: 10 µM
EC50 [2]: 0.27 µM

SMILES: Cc1sc(-c2ccc3c(c2)OCO3)nc1CCOc1ccc2c(c1)CC[C@H]2CC(=O)O
EC50 [1]: 1.21 µM
EC50 [2]: 0.066 µM

SMILES: Cc1oc(-c2ccccc2)nc1CCOc1ccc2c(c1)CCC2C(C)C(=O)O (centres undefined)
EC50 [1]: 0.22 µM
Ratio EC50 [3]: 1.8

SMILES: COc1ccc(-c2nc(CCOc3ccc4c(c3)CC[C@H]4CC(=O)O)c(C)n2C)cc1
EC50 [1]: 10 µM
Activity [2]: 56%
EC50 [2]: 0.644 µM

SMILES: Cc1c(CCOc2ccc3c(c2)CC[C@H]3CC(=O)O)nc(-c2ccccc2)n1C
EC50 [1]: 10 µM
Activity [2]: 55%
EC50 [2]: 0.608 µM

SMILES: Cc1cccc(-c2nc(CCOc3ccc4c(c3)CC[C@H]4CC(=O)O)c(C)s2)c1
EC50 [1]: 6.79 µM
EC50 [2]: 0.05 µM

SMILES: COC(C(=O)O)C1CCc2cc(OCCc3nc(-c4ccccc4)oc3C)ccc21 (centres undefined)
Ratio EC50 [3]: 0.15

SMILES: Cc1sc(-c2ccccc2F)nc1CCOc1ccc2c(c1)CC[C@H]2CC(=O)O
EC50 [1]: 10 µM
EC50 [2]: 1.62 µM

SMILES: Cc1oc(-c2ccccc2)nc1CCOc1ccc2c(c1)CC(C)C2CC(=O)O (centres undefined)
Activity [4]: 11%
EC50 [1]: 7.47 µM
Activity [2]: 58%
EC50 [2]: 5.44 µM

SMILES: CCC(C(=O)O)C1CCc2cc(OCCc3nc(-c4ccccc4)oc3C)ccc21 (centres undefined)
EC50 [1]: 0.13 µM
Ratio EC50 [3]: 0.22

SMILES: CN(CCOc1ccc(CC2SC(=O)NC2=O)cc1)c1ccccn1 (centres undefined)
Activity [5]: Active

SMILES: Cc1sc(-c2ccc(OC(F)(F)F)cc2)nc1CCOc1ccc2c(c1)CC[C@H]2CC(=O)O
EC50 [1]: 7.94 µM
EC50 [2]: 0.225 µM

SMILES: COc1ccc(-c2nc(C)c(CCOc3ccc4c(c3)CC[C@H]4CC(=O)O)n2C)cc1
EC50 [1]: 10 µM
Activity [2]: 41%
EC50 [2]: 5.56 µM

SMILES: Cc1cc(SCc2sc(-c3ccc(C(F)(F)F)cc3)nc2C)ccc1OCC(=O)O [GW501516]
Activity [6]: 30%
Activity [7]: 33%

SMILES: Cc1nc(-c2ccccc2)n(C)c1CCOc1ccc2c(c1)CC[C@H]2CC(=O)O
EC50 [1]: 10 µM
Activity [2]: 19%
EC50 [2]: 5.94 µM

SMILES: Cc1c(CCOc2ccc3c(c2)CC[C@H]3CC(=O)O)nc(-c2ccc(-c3ccccc3)cc2)n1C
EC50 [1]: 10 µM
EC50 [2]: 0.054 µM

SMILES: Cc1oc(-c2ccccc2)nc1CCOc1ccc2c(c1)C(C)(C)CC2CC(=O)O (centres undefined)
Activity [4]: 7.5%
EC50 [1]: 10 µM
Activity [2]: 66%
EC50 [2]: 0.253 µM
Activity [8]: 38%

SMILES: Cc1oc(-c2ccccc2)nc1CCOc1ccc2c(c1)OCC2CC(=O)O (centres undefined)
Activity [4]: 15%
EC50 [1]: 10 µM

SMILES: COc1cccc(-c2nc(CCOc3ccc4c(c3)CC[C@H]4CC(=O)O)c(C)s2)c1
EC50 [1]: 6.96 µM
EC50 [2]: 0.032 µM

SMILES: Cc1sc(-c2ccccc2)nc1CCOc1ccc2c(c1)CC[C@H]2CC(=O)O
EC50 [1]: 10 µM
Activity [2]: 60%
EC50 [2]: 0.267 µM

SMILES: Cc1oc(-c2ccccc2)nc1CCOc1ccc2c(c1)CCC[C@H]2CC(=O)O
Activity [4]: 58%
EC50 [1]: 2.19 µM
Activity [8]: 50%

More lines, main results first:

EC50 [1]: 10 µM
SMILES: CCCc1oc(-c2ccccc2)nc1CCOc1ccc2c(c1)CC[C@H]2CC(=O)O
Activity [2]: 32%
EC50 [2]: 3 µM

EC50 [1]: 0.444 µM
SMILES: Cc1ccc(-c2nc(CCOc3ccc4c(c3)CC[C@H]4CC(=O)O)c(C)o2)cc1
EC50 [2]: 0.024 µM

EC50 [1]: 0.078 µM
SMILES: CCc1ccc(-c2nc(CCOc3ccc4c(c3)CC[C@H]4CC(=O)O)c(C)o2)cc1
EC50 [2]: 0.027 µM

EC50 [1]: 1.02 µM
SMILES: CCc1oc(-c2ccc(C)cc2)nc1CCOc1ccc2c(c1)CC[C@H]2CC(=O)O
EC50 [2]: 0.03 µM

EC50 [1]: 10 µM
SMILES: Cc1sc(-c2ccc(Cl)cc2)nc1CCOc1ccc2c(c1)CC[C@H]2CC(=O)O
EC50 [2]: 0.97 µM

EC50 [1]: 0.89 µM
Ratio EC50 [3]: 32
SMILES: Cc1oc(-c2ccccc2)nc1CCOc1ccc2c(c1)CCC2CC(=O)O (centres undefined)

EC50 [1]: 9.98 µM
SMILES: Cc1oc(-c2ccc(C#N)cc2)nc1CCOc1ccc2c(c1)CC[C@H]2CC(=O)O
EC50 [2]: 0.301 µM

EC50 [1]: 1.89 µM
SMILES: COc1cccc(-c2nc(CCOc3ccc4c(c3)CC[C@H]4CC(=O)O)c(C)o2)c1
EC50 [2]: 0.082 µM

EC50 [1]: 0.559 µM
SMILES: Cc1sc(-c2ccc(C(C)C)cc2)nc1CCOc1ccc2c(c1)CC[C@H]2CC(=O)O
EC50 [2]: 0.025 µM

EC50 [1]: 10 µM
SMILES: CCc1ccc(-c2nc(C)c(CCOc3ccc4c(c3)CC[C@H]4CC(=O)O)n2C)cc1
EC50 [2]: 0.155 µM

EC50 [1]: 0.3 µM
SMILES: Cc1oc(-c2ccc(C(C)C)cc2)nc1CCOc1ccc2c(c1)CC[C@H]2CC(=O)O
EC50 [2]: 0.033 µM

EC50 [1]: 10 µM
SMILES: CCOc1ccc(-c2nc(CCOc3ccc4c(c3)CC[C@H]4CC(=O)O)c(C)s2)cc1
EC50 [2]: 0.165 µM

EC50 [1]: 0.504 µM
SMILES: Cc1oc(-c2ccc(F)cc2)nc1CCOc1ccc2c(c1)CC[C@H]2CC(=O)O
EC50 [2]: 0.354 µM

EC50 [1]: 2.46 µM
SMILES: Cc1oc(-c2ccccc2)nc1CCOc1ccc2c(c1)CC[C@H]2CC(=O)O
EC50 [2]: 0.231 µM

EC50 [1]: 0.594 µM
SMILES: Cc1ccc(-c2nc(CCOc3ccc4c(c3)CC[C@H]4CC(=O)O)c(C)s2)cc1
EC50 [2]: 0.065 µM

EC50 [1]: 1.57 µM
SMILES: Cc1oc(-c2cccc(Cl)c2)nc1CCOc1ccc2c(c1)CC[C@H]2CC(=O)O
EC50 [2]: 0.2 µM

EC50 [1]: 10 µM
SMILES: CCc1ccc(-c2nc(CCOc3ccc4c(c3)CC[C@H]4CC(=O)O)c(C)n2C)cc1
EC50 [2]: 0.103 µM

EC50 [1]: 0.798 µM
SMILES: COc1ccc(-c2nc(CCOc3ccc4c(c3)CC[C@H]4CC(=O)O)c(C)o2)cc1
EC50 [2]: 0.029 µM

EC50 [1]: 1.69 µM
SMILES: Cc1oc(-c2cccc(F)c2)nc1CCOc1ccc2c(c1)CC[C@H]2CC(=O)O
EC50 [2]: 0.371 µM

EC50 [1]: 3.28 µM
SMILES: COc1ccc(-c2nc(CCOc3ccc4c(c3)CC[C@H]4CC(=O)O)c(C)s2)cc1
EC50 [2]: 0.166 µM

EC50 [1]: 1.15 µM
SMILES: Cc1cccc(-c2nc(CCOc3ccc4c(c3)CC[C@H]4CC(=O)O)c(C)o2)c1
EC50 [2]: 0.101 µM

EC50 [1]: 2.27 µM
SMILES: Cc1sc(-c2ccc(F)cc2)nc1CCOc1ccc2c(c1)CC[C@H]2CC(=O)O
EC50 [2]: 0.544 µM

EC50 [1]: 2.72 µM
SMILES: Cc1oc(-c2ccc(-c3ccccc3)cc2)nc1CCOc1ccc2c(c1)CC[C@H]2CC(=O)O
EC50 [2]: 0.045 µM
Activity [9]: Active
Activity [10]: 29%
Activity [11]: 38%

EC50 [1]: 10 µM
SMILES: CCc1oc(-c2ccccc2)nc1CCOc1ccc2c(c1)CC[C@H]2CC(=O)O
EC50 [2]: 0.186 µM

EC50 [1]: 2.53 µM
SMILES: CCc1ccc(-c2nc(CCOc3ccc4c(c3)CC[C@H]4CC(=O)O)c(CC)o2)cc1
EC50 [2]: 0.035 µM

EC50 [1]: 1.19 µM
SMILES: Cc1oc(-c2ccc(Cl)cc2)nc1CCOc1ccc2c(c1)CC[C@H]2CC(=O)O
EC50 [2]: 0.212 µM

EC50 [1]: 10 µM
SMILES: Cc1oc(-c2cccc(C#N)c2)nc1CCOc1ccc2c(c1)CC[C@H]2CC(=O)O
EC50 [2]: 0.164 µM

EC50 [1]: 0.546 µM
SMILES: Cc1oc(-c2ccc(C(C)(C)C)cc2)nc1CCOc1ccc2c(c1)CC[C@H]2CC(=O)O
